# bCat nuc transl: modulators of beta-catenin nuclear translocation, primary screen, imaging, HeLa cells, immunofluorescence, high-content; AID 1665, 2009; nuclear translocation activity, % at 5 µM; 190,000 compounds, 0.3% hits;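 active = nuclear translocation activity above 50% at 5 µM, with a well cell count of 50 or more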;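 note: per-cell ratio of nuclear to cytoplasmic median beta-catenin stain intensity; plate controls were DMSO negative control for no effect and GSK-3 inhibitor IX positive control for full effect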
#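 Read-out: Nuclear/cytoplasmic beta-catenin signal ratio, % activation | Assay system: Human HeLa cell line | Times: 24 h compound exposure at 37°C, 5% CO2 | Signal: Fluorescence imaging of beta-catenin antibody stain plus DAPI | Dosing: 5 µM primary, 0.02–20 µM confirmation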
# IEC-6 cytotox: cytotoxicity in IEC-6 intestinal epithelial cells, primary screen, cytotoxicity control for KLF5 inhibitor project, cell-based, luminescence; 290,000 compounds, 0.78% hits; IEC-6 cytotoxicity, luminescence viability; AID 1825, 2009; inhibition, % at 5 µM; in the data active = inhibition above about 22%;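 note: 0% = plate median of test compound wells and 100% = cytotoxic reference compound wells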
# KLF5 inhibitor: KLF5 expression inhibitors, primary screen, DLD-1 cells, luminescence. DLD-1 KLF5 promoter-luciferase reporter. inhibition, % at 5 µM. 290,000 compounds, 0.23% hits. AID 1700, 2009;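 active = inhibition above a per-plate limit of that plate's mean compound inhibition plus 3 SD, cut at about 60% in these data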;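 note: 0% = DMSO wells and 100% = LY294002 at 200 µM; higher means less KLF5 promoter-driven luciferase light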
# BaF3 tox: parental Ba/F3 cell viability inhibition, counter-screen for JAK2V617F inhibitor project, murine pro-B, CellTiter-Glo luminescence; CellTiter-Glo ATP luminescence; inhibition, % at 5.6 µM; 220,000 compounds, 1.1% hits; AID 1486, 2009;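 active = inhibition above a per-campaign cutoff, the mean inhibition of all tested compounds plus 3 SD, cut at about 27% in these data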;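 note: 0% = DMSO wells and 100% = JAK Inhibitor I control wells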
# Ba/F3 V617F tox: reduced viability of JAK2V617F-dependent Ba/F3 cells, primary screen, JAK2V617F inhibitor project, cell-based, Ba/F3 EpoR-JAK2V617F, luminescence | inhibition, % at 5.6 µM | AID 1446, 2008 | 220,000 compounds, 1.1% hits | ATP luminescence;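 active = inhibition above the campaign mean plus 3 SD over all tested compounds, cut at about 24% in these data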;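 note: cytokine-independent growth of Ba/F3 cells driven by EpoR plus mutant JAK2; 0% = DMSO-treated cells and 100% = JAK inhibitor I control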
# MT stabilizer: microtubule stabilizers in HeLa cells, primary screen, imaging, high-content imaging; % tubulin-high responders, % at 10 µM; AID 2205, 2009; HeLa tubulin immunostaining HCS, 24 h; share of cells brighter than vehicle mean+2SD; 200,000 compounds, 0.83% hits;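 active = plate Z-score above 3 for both tubulin-high and condensed-nucleus cell shares, with cell loss under 80%, at 10 µM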;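 note: anti alpha tubulin signal scored within the nucleus-defined area of each cell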
# * = called active by the depositor; x = no result given. An excerpt weighted towards active compounds, which were near 2.1% of everything screened.
SMILES,bCat nuc transl,IEC-6 cytotox,KLF5 inhibitor,BaF3 tox,Ba/F3 V617F tox,MT stabilizer
O=C(NCCc1ccc(Cl)cc1)C1CCC(=O)N1Cc1ccc(F)cc1 (centres undefined),x,-4,-10,96*,-3,2
O=S(=O)(Nc1cc(Sc2cccc3cccnc23)c(O)c2ccccc12)c1ccccc1,0,98*,13,3,-1,3
Cc1ccc2[nH]c3c(N4CCc5ccccc5C4)ncnc3c2c1,-1,17,0,49*,44*,3
CN(NC(=O)c1cccc(Cl)c1)c1nc(-c2ccccc2)nnc1C(F)(F)F,0,1,-8,1,-1,40*
Cc1nn(-c2ccccc2)c(C)c1/C=N/NC(=O)c1cc(-c2ccc(Br)s2)[nH]n1,36,-11,-43,0,-4,22
O=C1c2ccccc2OC2(C=Cc3ccccc3O2)N1Cc1ccccc1 (centres undefined),48,-1,-20,3,1,42*
CCN1C(=O)/C(=C/c2ccc(C)s2)SC1=Nc1ccc(OC)cc1,5,-2,-1,1,1,33*
COc1ccc2c(c1)c(/C=N/Nc1nc3ccccc3[nH]1)c(C)n2C,8,16,-42,53*,2,x
Cc1[nH]c2ccc(F)cc2c1CCN(Cc1cccnc1)C(=S)Nc1cccc(F)c1,-4,4,-13,28*,31*,5
COc1ccc(CCNC(=O)c2ccc3c(c2)OCCO3)cc1,-5,-4,-117,1,-5,6
O=C(CCN1C(=O)c2ccccc2S1(=O)=O)Nc1ccc(C(=O)O)cc1,x,-6,2,x,x,x
CCOc1cc(-c2c(C#N)c(N)nc3c2CCCC3C)ccc1O (centres undefined),x,4,-21,7,3,23*
COc1cc2c(cc1OC)C(c1ccccc1N)=NCC2,-2,1,-1,47*,38*,x
C=C(C)CSc1nc2sc3c(c2c(=O)n1C1CCCCC1)CCN(C)C3,1,2,-1,54*,51*,x
O=C(Nc1ccc(Cl)cn1)c1ccc2[nH]c(=O)c(=O)[nH]c2c1,x,-2,-27,x,x,x
CC(C)CN1C(=O)c2ccc(C(=O)Nc3ccc(OCC(=O)O)cc3)cc2C1=O,x,-1,-26,x,x,x
c1ccc(CN2CCC3(CC2)Nc2ccccc2S3)cc1,-1,-6,-4,-2,-5,x
COc1ccc(CNc2ccc3c(c2)ncn3-c2ccccc2OC)cc1,-2,3,-1,0,-3,2
Cc1ccccc1COC(=O)c1cc([N+](=O)[O-])ccc1N1CCOCC1,x,0,-1,x,x,x
COc1cc(NC(=O)N2CCNC2=O)cc(C(=O)Nc2cccc(C(F)(F)F)c2)c1,55*,x,x,x,x,x
O=C(c1cc(Cl)ccc1F)N1CCCC(Nc2ccc3c(c2)OCCO3)C1 (centres undefined),x,-3,10,x,x,x
Cc1ccc(S(=O)(=O)Oc2ccccc2/C=N/N=C(N)N)cc1,0,2,3,4,2,2
Cc1ccc2nc(/C(C#N)=C\c3ccc(N4CCOCC4)o3)[nH]c2c1,10,0,7,41*,-3,6
Cc1cc2ccccn2c1C(=O)c1ccccc1F,x,12,-19,x,x,x
CCN(CC)C(=S)Nc1ccc(Cl)c(Cl)c1,0,3,-14,32*,18,2
SMILES,bCat nuc transl,IEC-6 cytotox,KLF5 inhibitor,BaF3 tox,Ba/F3 V617F tox,MT stabilizer
C[n+]1c2n(c3ccccc31)N=C(c1cc(C(C)(C)C)c(O)c(C(C)(C)C)c1)CS2,1,18,29,79*,99*,5
COc1cccc2c1OCC/C2=N\NC(=O)COc1ccccc1C,1,-2,-24,4,2,3
COc1ccc(C(C)=O)cc1COc1ccccc1[N+](=O)[O-],4,3,-40,1,-1,3
Cc1ccc(Cl)cc1NC(=O)C1CCCN(S(C)(=O)=O)C1 (centres undefined),x,2,-29,x,x,x
CC(NC(=O)c1cc(COc2ccc3ncccc3c2)on1)c1ccc(F)cc1 (centres undefined),1,7,-26,36*,31*,x
CN(C)CC(CCC(CN(C)C)C(=O)c1ccccc1)C(=O)c1ccccc1 (centres undefined),0,100*,91*,104*,99*,x
COc1ccc(-c2cc(=O)c3ccccc3o2)cc1,1,x,x,x,x,x
C=CCn1c(C)cc(C(=O)CSc2nnc(NCc3ccccc3)s2)c1C,-4,6,-18,1,-3,40*
CCc1nnc(N/N=C/c2c(C)[nH]c3ccccc23)n1N,0,102*,21,13,19,3
CCn1c2c(c(=N)c3c1CCC3)CCC2,-1,0,-30,28*,12,5
Cc1cc(C)n(-c2ccc(C(=O)OCC(=O)NCc3ccc(Cl)cc3)cc2)n1,2,-5,-31,0,-3,2
CCOC(=O)C1=C(C)NC(C)=C(C(=O)OCC)C1c1cc2ccc(C)cc2[nH]c1=O,x,8,-9,10,6,45*
CCn1cc(CNC(=O)c2cc(COc3ccc(F)cc3Cl)on2)cn1,2,-1,-15,0,-2,10
COc1ccccc1NC(=O)N(Cc1ccco1)Cc1cc2ccc(C)c(C)c2[nH]c1=O,122*,2,1,10,4,57
Cc1nnc(N/N=C/c2ccco2)n1N,-1,-6,-32,4,-2,x
CCCCCC(C)NC(=S)NC(=O)c1cc(S(=O)(=O)N2CCOCC2)ccc1C (centres undefined),-1,4,-2,42*,-4,2
Cc1cccc(OCc2n[nH]c(=S)n2C2CCCCC2)c1,2,0,5,8,4,32*
O=C(O)CCCCCNS(=O)(=O)/C=C/c1ccccc1,0,0,-43,3,-1,2
Cn1c(=O)c2[nH]c(COc3ccc(C(C)(C)C)cc3)nc2n(C)c1=O,-1,8,-4,48*,26*,x
O=C(C1CCN(S(=O)(=O)c2cccs2)CC1)N(c1ccccn1)C1CCCCC1,-1,0,-38,10,1,1
O=C(O)c1ccc2cccnc2c1O,1,-10,-24,-1,-1,x
